Screening data deposited in PubChem BioAssay by Broad Institute.
Statin myotox sup = protects C2C12 myotubes from simvastatin toxicity; ATP luminescence, 48 h; scaled: DMSO 0, geranylgeraniol control 100; rescue of ATP level, % at 7.49 µM; hit rate 0.78% among 330,000; AID 602340;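 active = mean ATP rescue above about 67%, or every replicate alone reaching that limit, limit read from the data, passing the limit was not always enough; inconclusive = no clear call, values can overlap the other calls; inactive = mean under the limit and some replicate under it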;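 also: myotubes were challenged with 10 µM simvastatin during compound exposure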
SIRT5 block = blocks human SIRT5 desuccinylation of peptide; inhibition, % at 15 µM; Purified SirT5, succinyl-peptide AMC, trypsin-coupled fluorescence; hit rate 1.1% among 330,000; in the data active = inhibition above about 15%; inconclusive = no clear call, values can overlap the other calls
Target sequence (Q9NXA8 whole entry, looked up): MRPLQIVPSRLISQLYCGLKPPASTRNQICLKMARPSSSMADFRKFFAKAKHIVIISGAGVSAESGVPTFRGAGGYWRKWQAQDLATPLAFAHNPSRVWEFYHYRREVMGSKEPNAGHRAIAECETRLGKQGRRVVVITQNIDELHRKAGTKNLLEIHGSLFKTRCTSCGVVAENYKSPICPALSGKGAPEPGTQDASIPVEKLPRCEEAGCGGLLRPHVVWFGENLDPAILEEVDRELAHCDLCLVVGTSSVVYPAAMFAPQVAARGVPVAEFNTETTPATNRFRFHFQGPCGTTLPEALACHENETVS
PGC1a acetyl inh = modulators of PGC1a acetylation. AID 651687. inhibition, % at 15.6 µM. hit rate 0.17% among 350,000. U2OS PGC1a acetylation, AlphaScreen anti-acetyl-lysine; with virally co-expressed GCN5 acetyltransferase;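 active = every replicate shows inhibition of at least 40%; inconclusive = mean inhibition at least 40% but some replicate below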;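 also: 0% = neutral control wells and 100% = positive control wells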
S100A4 MyoIIA = inhibitors of human S100A4 binding to myosin IIA peptide; P26447; S100A4/TAMRA-MyoIIA peptide fluorescence polarization; inhibition, % at 10.7 µM; hit rate 0.14% among 360,000; AID 652163;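 active = mean inhibition of at least 70% across replicates, with every replicate also reaching that level; inconclusive = mean inhibition reaches 70% but some replicates fall short; inactive = mean inhibition below 70%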
Target sequence (P26447 whole entry, looked up): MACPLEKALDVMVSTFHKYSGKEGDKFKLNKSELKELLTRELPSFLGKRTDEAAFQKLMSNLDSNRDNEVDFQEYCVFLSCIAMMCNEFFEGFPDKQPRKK
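Assay system: human S100A4 monomer with TAMRA-labelled myosin IIA peptide / Buffer or medium: Calcium-containing HEPES buffer, pH 7.2 / Reagent: TAMRA-labelled myosin IIA heavy-chain peptide probe, 5 nM / Compound: one dose per compound / Timing: polarization read 5 min after assay mix addition, stable 5–60 min / Benchmarks: neutral control DMSO, positive control TFP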
DENV2 CPE = protects cells from dengue virus 2 cytopathic effect | hit rate 1.7% among 350,000 | DENV2-infected cells, cytopathic effect rescue, plate reader | CPE inhibition, % at 9.99 µM | AID 651640; in the data active = CPE inhibition above about 20%, passing the limit was not always enough; inconclusive = no clear call, values can overlap the other calls; tested in BHK-21 cells;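 also: 0% = median of neutral control wells and 100% = median of positive control wells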
An asterisk follows results filed as active; ? = inconclusive; · = no result given; ! = a repeat was not active. In the library only some 2.9% were active in any assay of this set; here they are far more common.

SMILES	Statin myotox sup	SIRT5 block	PGC1a acetyl inh	S100A4 MyoIIA	DENV2 CPE
CCOc1ccc(NC(=O)CSc2ccc3nnc(-c4ccccn4)n3n2)cc1	·	17.9*	·	-2.2	-9.8
C[C@H](CO)N1C[C@H](C)[C@H](CN(C)C)Oc2ncc(-c3cccnc3)cc2C1=O	-6.0	-2.7	4.4	-3.6	19.3
O=C(Nc1nc(-c2ccccn2)cs1)c1ccccc1-n1cnnn1	-26.1	-1.6	43.0*	-3.4	-0.8
C[C@@H]1CN([C@H](C)CO)S(=O)(=O)c2ccc(-c3cccnc3)cc2O[C@H]1CN(C)C	-1.1	-4.3	8.8	0.0	12.3
O=C(Nc1ccc(CN2CCOCC2)cc1)c1ccc(Cl)cc1Cl	2.6	18.0*	-2.8	-2.3	-2.6
Cc1ccc2oc(C(=O)N(Cc3ccncc3)CC3CCCO3)c(C)c2c1 (centres undefined)	1.7	3.1	·	-1.8	47.5*
COc1ccc(S(=O)(=O)N[C@@H]2C=C[C@@H](CC(=O)NCCc3ccccc3)O[C@@H]2CO)cc1	-6.2	-0.6	9.8	2.6	39.0*
Cc1ccc(-c2ccc([C@H]3[C@@H](CO)N4CCCCN(S(=O)(=O)c5cccc(C)c5)C[C@H]34)cc2)cc1	·	18.8*	-16.0	-0.2	-4.5
Cc1ccc(S(=O)(=O)Nc2ccc3c(c2)CC(=O)N([C@H](C)CO)C[C@H](C)[C@@H](CN(C)Cc2ccc(C(=O)O)cc2)O3)cc1	·	-0.8	6.3	-19.3	8.7
CNC[C@@H]1Oc2ccc(NS(=O)(=O)c3ccc(Cl)cc3)cc2C(=O)N([C@@H](C)CO)C[C@@H]1C	5.2	-2.2	4.0	3.2	8.5
C[C@@H]1CN([C@H](C)CO)S(=O)(=O)c2ccc(-c3cccnc3)cc2O[C@H]1CN(C)C(=O)c1cccc(F)c1	-27.1	0.3	-20.1	4.5	7.3
C[C@H]1CN([C@@H](C)CO)C(=O)c2cc(NC(=O)Nc3cccc4ccccc34)ccc2O[C@@H]1CN(C)C(=O)Nc1ccc2c(c1)OCO2	22.2	-2.2	4.5	5.2	22.6*
COc1cccc(C(=O)Nc2ccc3c(c2)C(=O)N(C)C[C@@H](OC)[C@@H](C)CN(CCc2ccccc2)[C@@H](C)CO3)c1	22.4	15.4*	-8.9	-19.2	5.5
O=C(NC1CCCC1)C(c1ccco1)N1CCN(c2c(Cl)cncc2Cl)CC1 (centres undefined)	·	1.2	·	-4.6	24.2*
CN(C)S(=O)(=O)c1ccc(C(=O)Nc2ccccc2[N+](=O)[O-])cc1	·	·	-11.9	1.3	-3.7
CCN(C[C@H]1[C@@H](c2ccccc2)[C@@H](CO)N1C(=O)COC)S(C)(=O)=O	5.6	0.9	6.9	-0.2	-1.8
CCSC1=C(C#N)C(c2ccc(C)s2)CC(=O)N1 (centres undefined)	1.6	15.7*	-0.8	1.9	1.9
Cc1ccc2ccc(C(Nc3ccccc3)c3ccccc3)c(O)c2n1 (centres undefined)	·	2.7	·	2.3	35.4*
CNC[C@@H]1Oc2ccc(NS(C)(=O)=O)cc2CC(=O)N([C@@H](C)CO)C[C@H]1C	-8.2	-0.9	2.8	2.0	-1.6
O=C(Cn1ccc(NC(=O)OCc2ccccc2)nc1=O)NCCN1CCOCC1	11.0	·	·	-0.5	12.7
CCOc1cccc(CN2CCCC(N3CCN(c4cccc(Cl)c4)CC3)C2)c1O (centres undefined)	7.8	69.2*	26.4	-3.5	?
COCCNC(=O)c1sc2nc(-c3ccccc3)cn2c1C	16.1	·	-2.9	·	·
CC1(C)CC(C(=O)Nc2nccs2)CCO1 (centres undefined)	120.9*	·	10.7	·	·
CN(C)S(=O)(=O)c1cccc(NC(=S)N/N=C/c2cc(Br)ccc2O)c1	29.7	29.1*	25.1	0.6	7.1
CC(C)NC(=O)Nc1ccc2c(c1)C(=O)N([C@H](C)CO)C[C@H](C)[C@H](CN(C)C(=O)c1ccccc1)OCCCC[C@@H](C)O2	-18.8	-3.6	-21.6	-8.8	0.1
SMILES	Statin myotox sup	SIRT5 block	PGC1a acetyl inh	S100A4 MyoIIA	DENV2 CPE
COc1ccc(-n2c(C)cc(C)c(C(C)=O)c2=S)cc1	·	26.9*	·	-21.8	-11.1
C[C@H]1CN([C@@H](C)CO)C(=O)c2cc(-c3ccncc3)cnc2O[C@H]1CN(C)C(=O)c1ccncc1	13.7	16.2*	-1.4	-10.2	-6.3
CCN1CCN(c2cc(C)c3cc(NC(=S)NCCN(C)C)ccc3n2)CC1	-1.1	21.4*	-13.4	-19.7	-6.3
COc1cccc(C(=O)Nc2ccc3c(c2)OC[C@H](C)NC[C@@H](C)[C@H](OC)CN(C)C3=O)c1	1.5	-2.7	-2.4	17.5	4.0
OC[C@H]1[C@@H](c2ccccc2)C2(CN(Cc3nccs3)C2)N1CC1CCOCC1	·	-5.3	-4.2	-9.0	-5.0
O=C(N[C@H]1C=C[C@H](CC(=O)N2CCC(Cc3ccccc3)CC2)O[C@@H]1CO)c1cnccn1	-0.8	-0.8	-5.1	-35.7	3.4
COc1cccc(S(=O)(=O)N[C@H]2CC[C@@H](CC(=O)NCc3ccncc3)O[C@@H]2CO)c1	-6.4	-1.5	8.0	0.7	2.2
O=C(Nc1cccc(F)c1)N1CC(=O)N2[C@H](C1)[C@H](c1ccc(C#CCC3CCCC3)cc1)[C@@H]2CO	·	2.6	-15.4	-1.8	-7.5
CC1(C)CC2CC(C)(CN2C(=O)c2ccc([N+](=O)[O-])cc2)C1 (centres undefined)	·	21.2*	·	-0.9	-1.7
O=C(NC1CCCCC1)N1CC2(C1)[C@H](c1ccccc1)[C@H](CO)N2CC1CCOCC1	·	13.5	-4.5	-21.0	4.2
O=C(NCCCN1CCOCC1)[C@@H]1[C@@H](CO)[C@@H]2Cn3c(cccc3=O)[C@H]1N2C(=O)C1CCCCC1	·	13.8	9.1	-4.8	-7.4
C[C@H](CO)N1C[C@H](C)[C@H](CN(C)S(=O)(=O)c2ccc(C#N)cc2)OCc2ccccc2-c2c(n(C)c3ccccc23)C1=O	-2.4	9.7	0.0	4.4	-0.1
COc1ccc(OCC(=O)N2CCN(S(=O)(=O)c3ccc(Cl)s3)CC2)cc1	0.7	6.3	-5.4	144.4*	-3.7
OCCNc1cc(-n2nc(-c3ccccc3)cc2-c2ccccc2)ncn1	113.8*	·	-3.7	·	·
O=C(Nc1ccc(S(=O)(=O)Nc2ccccn2)cc1)c1cccc(Cl)c1	74.4*	2.1	·	-6.0	10.1
Cc1noc(C)c1NC(=O)Nc1ccc2c(c1)CC(=O)N([C@H](C)CO)C[C@H](C)[C@@H](CN(C)Cc1ccc(Oc3ccccc3)cc1)O2	103.4*	·	-1.4	·	-4.4
